Compound activity from PubChem BioAssay.
TRPC6 inhibitor = inhibitors of mouse TRPC6 channel; Q61143; HEK293-TRPC6, membrane potential dye, ACh-evoked depolarization; active compounds read low; B-score at 10 µM; 1.1% of 310,000 active;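 active = B-score under library mean minus 3 SD, initial fluorescence not abnormally high, positive integrated signal ratio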;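 note: B-score derived from integrated fluorescence ratio over the kinetic read; more negative B-score means stronger inhibition of depolarization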
TRPC6 act = activates the mouse TRPC6 cation channel; Q61143; HEK293-TRPC6 membrane potential dye fluorescence; active compounds read high; B-score at 10 µM; 0.13% of 310,000 active; AID 2550;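 active = B-score of the integrated fluorescence ratio above library mean plus 3 SD, and starting fluorescence ratio within library mean plus 5 SD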;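 note: higher score means more depolarization so channel activation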
TRPC4 potent = allosteric potentiators of mouse TRPC4 channel. B-score at 10 µM. HEK293 TRPC4beta/mu-opioid, DAMGO EC20, Fluo-4 Ca2+ flux; active compounds read high. AID 2227. 0.42% of 310,000 active. Q9QUQ5;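 active = B-score of calcium response area above 5 SD of library B-scores, with initial fluorescence ratio within 5 SD of library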;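 note: B-score of integrated fluorescence ratio over time as area under calcium response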
TRPC4 agonist = opens the mouse TRPC4 cation channel; HEK293 TRPC4beta/mu-opioid, Fluo4 calcium fluorescence; active compounds read high; B-score at 10 µM; 0.49% of 310,000 active; AID 2237;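 active = B-score above 5 SD of library B-scores, and initial fluorescence ratio not above library mean plus 5 SD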;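 note: positive B-score marks a calcium rise read as TRPC4 activation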
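System – HEK293 cells stably co-expressing mouse TRPC4beta and mu-opioid receptor · Signal – Fluo4 calcium-sensitive dye fluorescence, kinetic, 1 Hz baseline · Benchmarks – buffer (low) and maximal DAMGO (high) · Read-out – B score of integrated fluorescence ratio per well · Incubation – dye loading 45 min room temperature, 110 s kinetic read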
TRPC4 block = blocks the mouse TRPC4 cation channel; Q9QUQ5; HEK293 TRPC4beta/mu-opioid, DAMGO-evoked Fluo4 calcium flux; active compounds read low; B-score at 10 µM; 0.39% of 300,000 active; AID 2247;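 active = B-score over 3 SD under the library average, no early fluorescence shift, positive overall ratio signal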
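Material: HEK293 cells with stable TRPC4beta plus mu-opioid receptor expression; probe or stimulus: DAMGO in two steps, submaximal then maximal; technique: Fluo4 calcium fluorescence by kinetic imaging, 5 s 1 Hz baseline; measure: integrated fluorescence ratio relative to baseline, converted to per-well B score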
TRPC4 spec 2 = mouse TRPC4 off-target activity of TRPC6 inhibitors, second screen; shares compounds with TRPC6 inhibitor; HEK293 TRPC4/MOR, membrane potential dye fluorescence; channel activated by saturating DAMGO dose; inhibition, % at 10 µM; 42% of 920 active; AID 2776;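 active = compounds whose fluorescence signal differed from control wells by over 3 SD, either direction, in both duplicate plates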
TRPC4 spec = selectivity of TRPC6 inhibitors: effect on mouse TRPC4 | activity change, negative = inhibition, % at 10 µM | shares compounds with TRPC6 inhibitor | HEK293 TRPC4/mu-opioid, membrane potential fluorescence | 61% of 920 active;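 active = rise or fall in signal beyond 3 SD of buffer-only wells in both replicate plates, either sign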;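 note: integrated kinetic ratio of fluorescence range over baseline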
HEK293 MPD ctr 2-1 = second counter-screen for TRPC6 inhibitors: parental HEK293 cells; shares compounds with TRPC6 inhibitor; 31% of 920 active; parental HEK293 membrane potential dye fluorescence; maximal acetylcholine challenge after compound addition; signal change vs control, % at 10 µM; AID 2779;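 active = membrane potential signal moving either way by over 3 SD of the maximum-effect control, in both duplicate plates, meaning non-specific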
HEK293 MPD ctr-1 = checks TRPC6 inhibitor effects in parental HEK293 cells | shares compounds with TRPC6 inhibitor | parental HEK293 membrane potential dye fluorescence | membrane potential signal change, % at 10 µM | 60% of 920 active;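 active = membrane potential signal shifting up or down by more than 3 SD of buffer-only wells, on both duplicate plates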
HEK293 MPD ctr-2 = parental HEK293 nonspecific activity of TRPC6 modulators. membrane potential signal change, % at 10 µM. membrane potential dye fluorescence. shares compounds with TRPC6 inhibitor. 51% of 2,400 active. AID 488924;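 active = membrane potential signal moves up or down beyond 5 SD from buffer-only wells, on both duplicate plates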
HEK293 MPD ctr 2-2 = second check of TRPC6 modulator effects in parental HEK293 cells; shares compounds with TRPC6 inhibitor; membrane potential dye fluorescence; after compound, maximal acetylcholine stimulation; inhibition, % at 10 µM; 14% of 2,400 active; AID 488926;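 active = membrane potential signal drops by more than 5 SD from the mean control signal, in both duplicate plates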;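 note: plate controls were acetylcholine ECmax control wells for no effect and buffer only wells for full effect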
TRPC4 ctr mod = tests whether TRPC6 modulators also affect mouse TRPC4. shares compounds with TRPC6 inhibitor. percent change from control (negative = decrease, positive = increase), % at 10 µM. 69% of 2,400 active. AID 488927. HEK293 TRPC4/mu-opioid, membrane potential fluorescence;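 active = membrane potential signal moved up or down beyond 5 SD of buffer control wells, in both duplicate plates, actives on both sides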;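 note: plate controls were assay buffer wells for no effect and DAMGO maximal-effect wells for full effect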
TRPC4/MOR inh 2 = second check of whether TRPC6 modulators also affect mouse TRPC4; shares compounds with TRPC6 inhibitor; HEK293 TRPC4/mu-opioid, membrane potential dye fluorescence; stimulated with maximal-effect DAMGO; inhibition, % at 10 µM; 55% of 2,400 active; AID 488928;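 active = drop in membrane potential signal beyond 5 SD of the control wells in both duplicate plates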;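 note: TRPC4 counter screen for TRPC6 hits run under conditions tuned for TRPC6 not TRPC4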
TRPC6 block conf = confirmation of mouse TRPC6 inhibitors | shares compounds with TRPC6 inhibitor | HEK293-TRPC6, membrane potential dye, ACh-evoked depolarization | inhibition, % at 10 µM | 43% of 3,300 active;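 active = fluorescence ratio falls more than 5 SD below the full-stimulation control mean, in both duplicate runs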;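 note: integrated fluorescence ratio of peak minus minimum over baseline after agonist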
TRPC6 act conf = confirmation of mouse TRPC6 activators; shares compounds with TRPC6 inhibitor; HEK293-TRPC6 membrane potential dye fluorescence, FDSS; activation, % at 10 µM; 11% of 2,800 active;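 active = ratio signal rise beyond 5 SD above unstimulated control wells' mean, seen in both duplicate runs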;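 note: plate controls were buffer EC0 wells for no effect and acetylcholine ECmax response for full effect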
An asterisk follows results filed as active; i = inactive; . = no result shown. Sampled rows, rich in hits. Any-hit rate of the full collection: about 2.3%.

SMILES	TRPC6 inhibitor	TRPC6 act	TRPC4 potent	TRPC4 agonist	TRPC4 block	HEK293 MPD ctr-2	HEK293 MPD ctr 2-2	TRPC4 ctr mod	TRPC4/MOR inh 2	TRPC6 block conf	TRPC6 act conf	others
O=C(CCc1ccccc1)NC1CCCc2ccccc21 (stereo not given)	-7.5*	i	i	i	i	.	.	.	.	i	i	TRPC4 spec 2=i;TRPC4 spec=6.5%*;HEK293 MPD ctr 2-1=i;HEK293 MPD ctr-1=5.4%*
CC(=O)N1c2ccc(S(=O)(=O)N(C)CC(=O)NCc3ccc(C)cc3)cc2CC1C (stereo not given)	i	i	i	i	i	.	.	.	.	.	.
COc1cccc2c3c(c(C)nc12)CC(C)O3 (stereo not given)	-6.2*	i	i	i	i	-146%*	i	-18%*	41%*	i	i
Cc1ccc(C)c(OCCn2ccnc2)c1	i	i	i	i	i	.	.	.	.	.	.
CN(C)CCn1c(C(=O)Nc2ccccc2)cc2ccccc21	-7.8*	i	i	i	i	.	.	.	.	i	i	TRPC4 spec 2=48%*;TRPC4 spec=-17%*;HEK293 MPD ctr 2-1=i;HEK293 MPD ctr-1=-235%*
CN(C)CCOc1cccc(Cl)c1	i	i	i	i	i	.	.	.	.	.	.
O=C(CCc1cccc(Cl)c1)N1CCCC(Nc2ccccc2)C1 (stereo not given)	-8.6*	i	i	i	i	.	.	.	.	55%*	i	TRPC4 spec 2=i;TRPC4 spec=i;HEK293 MPD ctr 2-1=i;HEK293 MPD ctr-1=i
Cc1ccc(Nc2nnc(-c3ccccc3N)o2)cc1C	i	i	i	i	i	.	.	.	.	.	.
Cc1c(/C=N/Nc2nc3ccccc3[nH]2)c2ccccc2n1C	-15*	i	i	i	i	-192%*	74%*	-40%*	97%*	68%*	i
Cn1c(CSCc2ccc(Cl)c(Cl)c2)n[nH]c1=S	i	i	i	i	i	.	.	.	.	.	.
COc1ccc2c(C)cc(N3CCN(Cc4ccccc4)CC3)nc2c1	i	i	i	i	i	.	.	.	.	.	.
O=C(c1cccc(F)c1)N1CCN(c2cccc(C(F)(F)F)c2)CC1	-6*	i	i	i	i	i	i	16%*	i	77%*	.
Cc1c(Br)c([N+](=O)[O-])nn1C(C)C(=O)N1CCc2ccccc2C1 (stereo not given)	-6*	i	i	i	i	i	93%*	19%*	i	80%*	i
